Test results: ChEMBL document CHEMBL4118283, “Discovery of a novel 2-(1H-pyrazolo[3,4-b]pyridin-1-yl)thiazole derivative as an EP1 receptor antagonist and in vivo studies in a bone fracture model” (Bioorg Med Chem Lett, 2018)
Active and inactive are the calls of the source. The calls are words filed in the database; no cut-off is given here.

Key:
[1] = Intrinsic clearance in rat; assay type: ADME, organism-based; conditions: in vivo
[2] = target: T1, Prostaglandin E2 receptor EP1 subtype (Homo sapiens, UniProt P34995); assay: Antagonist activity at EP1 receptor (unknown origin) by reporter gene assay; assay type: functional
T1 sequence (P34995 whole entry): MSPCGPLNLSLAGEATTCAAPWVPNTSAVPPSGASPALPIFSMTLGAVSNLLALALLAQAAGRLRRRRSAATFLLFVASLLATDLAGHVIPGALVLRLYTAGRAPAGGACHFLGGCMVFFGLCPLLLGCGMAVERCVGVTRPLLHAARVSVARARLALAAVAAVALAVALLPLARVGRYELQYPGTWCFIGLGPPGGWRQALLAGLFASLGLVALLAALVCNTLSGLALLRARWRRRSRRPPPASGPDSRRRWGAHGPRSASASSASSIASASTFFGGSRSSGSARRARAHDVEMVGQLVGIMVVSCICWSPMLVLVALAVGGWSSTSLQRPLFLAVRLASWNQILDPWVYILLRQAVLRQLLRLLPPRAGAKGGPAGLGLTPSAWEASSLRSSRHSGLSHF

[3] = Permeability in MDCK cells; assay type: ADME, cell-based, Canis lupus familiaris; conditions: dog, read-out: permeability
[4] = Intrinsic clearance in human; assay type: ADME, organism-based; conditions: in vivo
[5] = target: T2, Prostaglandin E2 receptor EP1 subtype (Homo sapiens) (UniProt P34995); assay: Antagonist activity at EP1 receptor (unknown origin) at 100 nM by reporter gene assay relative to control; assay type: functional
T2 sequence (whole entry): T1 sequence (P34995 whole entry)

[6] = Drug uptake in Sprague-Dawley rat plasma at 30 mg/kg, po bid for 4 weeks by LC-MS/MS analysis; assay type: ADME, organism-based; conditions: in vivo, 672 h
Procedure, shortened: (§1)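 Sprague–Dawley rats with femoral fractures dosed orally for 28 days (30 mg/kg once daily, 30 mg/kg twice daily, or 100 mg/kg once daily). Subclavian-vein blood taken 30 min before dosing (trough) or 1 h after dosing on days 1, 2, 3, 7, 14, 21 and 28; plasma drug measured by LC-MS/MS.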

[7] = target: T1, Prostaglandin E2 receptor EP1 subtype; assay: Binding affinity to EP1 receptor (unknown origin) by binding assay
[8] = Oral bioavailability in Sprague-Dawley rat at 10 to 100 mg/kg by LC-MS/MS analysis; assay type: ADME, organism-based; conditions: in vivo
[9] = Cmax in Sprague-Dawley rat at 10 to 100 mg/kg, po by LC-MS/MS analysis; assay type: ADME, organism-based; conditions: in vivo
Procedure, shortened: (§2)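 Single oral dose of 10, 30 or 100 mg/kg to 7-week-old female Sprague–Dawley rats (n = 3), vehicle 10% v/v DMSO, 5% v/v Cremophor EL, 85% v/v water. Subclavian-vein blood drawn at 0.5, 1, 2, 4, 8 and 24 h post dose; plasma separated by centrifugation and drug measured by LC-MS/MS.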

[10] = Cmax in Sprague-Dawley rat at 100 mg/kg, po by LC-MS/MS analysis; assay type: ADME, organism-based; parameters: dose 100 mg/kg, route oral; conditions: in vivo; procedure, shortened: as §2
[11] = target: Prostaglandin E2 receptor EP2 subtype (Homo sapiens, UniProt P43116); assay: Binding affinity to EP2 receptor (unknown origin)
Chain of Prostaglandin E2 receptor EP2 subtype (P43116 whole entry): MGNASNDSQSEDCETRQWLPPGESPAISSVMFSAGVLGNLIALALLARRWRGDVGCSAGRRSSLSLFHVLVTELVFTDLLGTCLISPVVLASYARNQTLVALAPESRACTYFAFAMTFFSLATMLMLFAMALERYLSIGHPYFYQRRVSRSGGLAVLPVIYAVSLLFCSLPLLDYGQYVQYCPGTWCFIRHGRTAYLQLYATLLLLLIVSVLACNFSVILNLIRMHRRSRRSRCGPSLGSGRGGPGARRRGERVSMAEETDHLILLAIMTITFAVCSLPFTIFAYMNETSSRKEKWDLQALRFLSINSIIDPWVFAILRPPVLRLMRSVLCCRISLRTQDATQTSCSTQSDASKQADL

[12] = Drug uptake in Sprague-Dawley rat plasma at 30 mg/kg, po qd for 4 weeks by LC-MS/MS analysis; assay type: ADME, organism-based; conditions: in vivo, 672 h; procedure, shortened: as §1
[13] = target: Prostaglandin E2 receptor EP4 subtype (Homo sapiens, UniProt P35408); assay: Binding affinity to EP4 receptor (unknown origin)
Chain of Prostaglandin E2 receptor EP4 subtype (P35408 whole entry): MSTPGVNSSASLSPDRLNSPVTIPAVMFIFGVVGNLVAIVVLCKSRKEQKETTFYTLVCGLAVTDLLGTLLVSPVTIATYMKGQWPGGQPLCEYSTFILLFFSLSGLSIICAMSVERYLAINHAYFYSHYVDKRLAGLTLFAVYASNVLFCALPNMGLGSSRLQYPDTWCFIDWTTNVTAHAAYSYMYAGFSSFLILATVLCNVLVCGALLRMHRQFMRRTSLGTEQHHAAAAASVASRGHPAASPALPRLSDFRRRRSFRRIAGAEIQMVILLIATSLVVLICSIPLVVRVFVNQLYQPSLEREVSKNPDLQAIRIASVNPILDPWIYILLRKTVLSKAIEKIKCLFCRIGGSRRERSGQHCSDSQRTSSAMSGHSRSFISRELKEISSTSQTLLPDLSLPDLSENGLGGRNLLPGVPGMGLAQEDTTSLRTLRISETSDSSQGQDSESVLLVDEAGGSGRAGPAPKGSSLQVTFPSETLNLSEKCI

Rattus norvegicus [14] = assay: Osteogenic activity in Sprague-Dawley rat drill-hole femoral fracture model assessed as callus formation at 100 mg/kg, po qd for 28 days; assay type: functional, organism-based; conditions: in the assay text read “closed” for “drill-hole”
Procedure, shortened: (§3)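 Closed mid-diaphyseal femur fracture in 8-week-old Sprague–Dawley rats under ip pentobarbital (50 mg/kg). Medial parapatellar arthrotomy, 1 mm drill hole at intercondylar fossa, 21-gauge needle inserted through the medullary canal, fracture by three-point bending. Oral drug or 0.5% MC vehicle given for 28 days. Radiographs at 0, 7, 14, 21, 28 days; outer hard callus area traced by image analysis.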

[15] = Drug uptake in Sprague-Dawley rat plasma at 100 mg/kg, po qd for 4 weeks by LC-MS/MS analysis; assay type: ADME, organism-based; conditions: in vivo, 672 h; procedure, shortened: as §1
Rattus norvegicus [16] = assay: Osteogenic activity in Sprague-Dawley rat drill-hole femoral fracture model assessed as callus formation at 30 mg/kg, po qd for 28 days; assay type: functional, organism-based; conditions: in the assay text read “closed” for “drill-hole”; procedure, shortened: as §3
Rattus norvegicus [17] = assay: AUC (0 to 8 hrs) in Sprague-Dawley rat at 10 to 100 mg/kg, po by LC-MS/MS analysis; assay type: ADME, organism-based; conditions: in vivo; procedure, shortened: as §2
[18] = target: T3, Prostaglandin E2 receptor EP3 subtype (Homo sapiens, UniProt P43115); assay: Binding affinity to EP3 receptor (unknown origin)
T3 sequence (P43115 whole entry): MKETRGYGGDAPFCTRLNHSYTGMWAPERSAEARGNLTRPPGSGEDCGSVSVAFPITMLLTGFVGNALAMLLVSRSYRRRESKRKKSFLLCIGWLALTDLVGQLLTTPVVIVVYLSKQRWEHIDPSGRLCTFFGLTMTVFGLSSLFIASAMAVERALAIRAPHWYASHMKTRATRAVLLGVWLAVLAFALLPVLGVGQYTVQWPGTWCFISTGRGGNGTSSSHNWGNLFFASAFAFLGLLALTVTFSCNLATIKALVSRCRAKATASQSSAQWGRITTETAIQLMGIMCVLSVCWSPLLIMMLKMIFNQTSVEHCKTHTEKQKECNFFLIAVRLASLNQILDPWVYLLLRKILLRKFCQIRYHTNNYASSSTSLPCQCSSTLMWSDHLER

Salmonella typhimurium = assay: Mutagenicity in Salmonella typhimurium by Ames test; assay type: toxicity, organism-based; conditions: salmonella enterica subsp. enterica serovar typhimurium
[19] = Drug uptake in Sprague-Dawley rat plasma at 100 mg/kg, po after 24 hrs by LC-MS/MS analysis; assay type: ADME, organism-based; conditions: in vivo; procedure, shortened: as §2
[20] = Cmax in Sprague-Dawley rat at 10 mg/kg, po by LC-MS/MS analysis; assay type: ADME, organism-based; parameters: dose 10 mg/kg, route oral; conditions: in vivo; procedure, shortened: as §2
[21] = Cmax in Sprague-Dawley rat at 30 mg/kg, po by LC-MS/MS analysis; assay type: ADME, organism-based; parameters: dose 30 mg/kg, route oral; conditions: in vivo; procedure, shortened: as §2
Rattus norvegicus [22] = assay: Osteogenic activity in Sprague-Dawley rat drill-hole femoral fracture model assessed as callus formation at 30 mg/kg, po bid for 28 days; assay type: functional, organism-based; conditions: in the assay text read “closed” for “drill-hole”; procedure, shortened: as §3
[23] = Protein binding in Sprague-Dawley rat plasma at 10 to 100 mg/kg, po by LC-MS/MS analysis; assay type: ADME, organism-based; conditions: read-out: PPB (converted)

Molecule O=C(O)c1csc(Cn2nc(-c3ccccc3)c3ccc(C(F)(F)F)cc32)n1 has a CLint scaled [1] of 111 mL/min/kg, an IC50 [2] of 0.012 µM and a Papp [3] of 19.7 ×10⁻⁶ cm/s. For the same molecule, the CLint scaled [4] was 48 mL/min/kg.

O=C(O)c1csc(-n2nc(-c3ccccc3)c3ccc(N4CCCC4)nc32)n1 gave an inhibition [5] of 11%.

For O=C(O)c1csc(-n2nc(-c3ccccc3)c3ccc(C(F)(F)F)nc32)n1, the Drug uptake [6] was “Active”, the Ki [7] was 0.0087 µM and the CLint scaled [1] was 94 mL/min/kg. The bioavailability [8] was 26%, the Cmax [9] was 2.62 µM and the Cmax [10] was 179 µM. For the same molecule, the Ki [11] was > 8.7 µM, the Drug uptake [12] was “Active” and the IC50 [2] was 0.0003 µM. The Ki [13] was > 2.7 µM, the Activity (Rattus norvegicus [14]) was “Active” and the Drug uptake [15] was “Active”. For the same molecule, the Activity (Rattus norvegicus [16]) was “Active”, the AUC (Rattus norvegicus [17]) was 5.71 microM/L.hr and the Ki [18] was > 5 µM. The Activity (Salmonella typhimurium) was “Non-Toxic”, the Drug uptake [19] was “Active” and the Papp [3] was 23.5 ×10⁻⁶ cm/s. For the same molecule, the Cmax [20] was 24.8 µM, the CLint scaled [4] was 70 mL/min/kg and the Cmax [21] was 75.1 µM. For the same molecule, the Activity (Rattus norvegicus [22]) was “Active” and the fraction unbound [23] was 0.026.

For O=C(O)c1csc(-n2nc(-c3ccccc3)c3ccc(C(F)(F)F)cc32)n1, the Cmax [9] was 5.34 µM and the AUC (Rattus norvegicus [17]) was 9.27 microM/L.hr.

In the case of O=C(O)c1csc(-n2nc(C3=CCCCO3)c3ccc(C(F)(F)F)cc32)n1, the CLint scaled [1] is reported as 232 mL/min/kg, the IC50 [2] is reported as 0.0007 µM and the Papp [3] is reported as 39 ×10⁻⁶ cm/s. For the same molecule, the CLint scaled [4] was 146 mL/min/kg.

Molecule O=C(O)c1csc(-n2nc(-c3ccccc3)c3ncc(C(F)(F)F)cc32)n1 has an IC50 [2] of 0.012 µM.

Work on CN(C)c1ccc2c(-c3ccccc3)nn(-c3nc(C(=O)O)cs3)c2n1 yielded an IC50 [2] of 0.012 µM.

O=C(O)c1csc(-n2nc(-c3ccccc3)c3ccc(N4CCC4)nc32)n1 showed an IC50 [2] of 0.04 µM.
